Source: PubChem (The Scripps Research Institute Molecular Screening Center)
OXTR agonist = human OXTR agonism; P30559; CHO-OTR cells, Fluo-8 calcium fluorescence; normalized: DMSO 0%, oxytocin 100%; activation, % at 3 µM; 0.32% of 320,000 active;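 active = activation above the mean of all tested compounds plus 3 SD, cutoff set per screening run, cut at about 20% in these data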;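 note: peak over basal fluorescence ratio from a 100 s FLIPR kinetic read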
Target sequence (P30559 whole entry, looked up): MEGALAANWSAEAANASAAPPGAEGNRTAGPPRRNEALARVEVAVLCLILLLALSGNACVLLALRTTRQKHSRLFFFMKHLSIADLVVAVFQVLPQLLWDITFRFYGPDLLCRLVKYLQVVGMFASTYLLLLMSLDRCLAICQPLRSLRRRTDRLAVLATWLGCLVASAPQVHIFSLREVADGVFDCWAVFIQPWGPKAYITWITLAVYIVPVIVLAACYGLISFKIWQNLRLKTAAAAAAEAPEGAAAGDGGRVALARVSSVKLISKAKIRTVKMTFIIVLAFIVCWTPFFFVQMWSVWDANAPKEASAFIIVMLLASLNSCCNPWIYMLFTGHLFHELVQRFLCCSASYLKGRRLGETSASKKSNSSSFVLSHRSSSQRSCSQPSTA
TAAR1 antag = antagonists of human TAAR1; Q96RJ0; CHO RD-HGA16 TAAR1, Fluo-8 calcium fluorescence, antagonist; inhibition, % at 3 µM; 1.5% of 360,000 active; AID 624466;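 active = inhibition above a per-plate cutoff, the mean inhibition of test compounds on that plate plus 3 SD, cut at about 49% in these data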;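 note: 0% = DMSO plus EC80 beta-PEA response and 100% = DMSO alone without agonist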
Target sequence (Q96RJ0 whole entry, looked up): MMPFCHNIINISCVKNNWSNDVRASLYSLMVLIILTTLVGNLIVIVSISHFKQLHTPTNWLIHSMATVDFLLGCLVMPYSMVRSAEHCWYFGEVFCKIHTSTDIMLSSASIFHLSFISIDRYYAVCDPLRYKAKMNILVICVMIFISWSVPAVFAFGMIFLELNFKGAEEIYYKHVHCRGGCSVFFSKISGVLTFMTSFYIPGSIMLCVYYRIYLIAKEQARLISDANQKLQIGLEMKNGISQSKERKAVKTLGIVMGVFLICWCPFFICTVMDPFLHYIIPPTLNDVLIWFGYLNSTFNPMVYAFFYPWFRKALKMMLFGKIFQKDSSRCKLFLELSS
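Test system: RD-HGA16 CHO cells with stable hTAAR1 and Gα16 / Probe or stimulus: EC80 β-phenethylamine stimulus / Times: seeding 17-24 h prior, 75-min 37 °C, 30-min RT dye loading / Detection: Fluo-8 calcium-sensitive fluorescence / Read-out basis: % inhibition scaled between DMSO and EC80 PEA controls / Repeats: singlicate, one well per test compound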
OXTR potentiator = potentiators of human oxytocin receptor; P30559; CHO-OTR cells, Fluo-8 calcium fluorescence, potentiator mode; 0% = oxytocin EC15, 100% = EC100; activation, % at 3 µM; 0.061% of 320,000 active;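 active = activation above that plate's cutoff, the mean activation of tested compounds plus 3 SD, cut at about 6.6% in these data, passing the limit was not always enough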;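 note: 100% uses oxytocin at 75 nM as the full agonist control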
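test system = CHO-OTR cells, human receptor | compound = single-point 3.0 µM | schedule = 6 min compound pre-incubation at room temperature, 100 s kinetic read | signal = Fluo-8 no-wash calcium dye fluorescence, excitation 470-495 nm, emission 515-575 nm | repeats = single well per compound, singlicate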
V1R ag counter = V1a receptor agonism, counter-screen for OXTR agonists; P37288; 0.25% of 320,000 active; AID 2797; CHO-V1R cells, Fluo-8 calcium fluorescence, agonist mode; 0% DMSO, 100% 3 nM vasopressin; activation, % at 3 µM;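 active = activation above the mean activation of all tested compounds plus 3 SD, per screening run, cut at about 20% in these data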;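 note: signal is peak over basal fluorescence ratio across a 100 second FLIPR read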
TAAR1 agonist = agonists of human TAAR1. activation, % at 3 µM. AID 624467. 0.99% of 360,000 active. Q96RJ0. CHO RD-HGA16 TAAR1, Fluo-8 calcium fluorescence; vehicle wells 0%, saturating PEA agonist 100%;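 active = activation above the mean activation of all test compounds in the run plus 3 SD, cut at about 38% in these data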
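Benchmarks: low control DMSO, high control PEA (EC100); System: CHO RD-HGA16 cells carrying human TAAR1 plus Gα16; Detection: Fluo-8 fluorescence, 5 s baseline then 140 s kinetic read; Schedule: 17-24 h plating, Fluo-8 75 min 37 °C, 30 min RT; Read-out basis: % activation from peak over basal fluorescence ratio, DMSO-to-PEA scaled.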
* hit, by the source's call; . = no result given. Shown are actives, neighbours in structure and some others; about 2.3% of the full set was active somewhere.

SMILES	OXTR agonist	TAAR1 antag	OXTR potentiator	V1R ag counter	TAAR1 agonist
COCCN1CCCc2nc(-c3ccc(F)cc3)ccc21	.	-5.1	.	.	1.4
CC(C)(C)OC(=O)N1CCCC(C(=O)Nc2cccc(C(=O)NCCCCc3ccccc3)c2)C1 (stereo not drawn)	.	55.6*	.	.	12.0
O=C(O)c1ccc(NC(=O)c2ccccc2NC(=O)c2ccccc2Cl)cc1	-0.8	-19.8	0.9	0.4	1.8
O=C(COC(=O)c1ccc(O)cc1)Nc1cc(C(F)(F)F)ccc1Cl	10.4	3.7	-9.1	8.8	37.7*
C[C@H](CO)N1C[C@H](C)[C@@H](CN(C)C(=O)Nc2ccc(C(F)(F)F)cc2)Oc2c(NC(=O)Nc3ccc(C(F)(F)F)cc3)cccc2C1=O	3.2	57.8*	-0.5	4.7	10.1
COc1ccc(-c2nn(-c3ccccc3)cc2C(=O)N2CCN(S(=O)(=O)c3ccccc3C#N)CC2)cc1	0.4	49.9*	-0.5	-0.5	4.4
Fc1ccc(NC(=S)NC2CCN(Cc3ccccc3)CC2)cc1	6.3	-15.3	-17.7	3.5	9.7
N#C/C(=C/c1ccc(-c2ccccc2)o1)c1nc(-c2cccs2)cs1	15.7	55.0*	-4.5	10.3	34.0
COc1ccc(-c2nn(-c3ccccc3)cc2C(=O)N2CCN(S(=O)(=O)c3ccccc3[N+](=O)[O-])CC2)cc1	.	20.1	.	.	15.4
Cc1cc(C(=O)Nc2cccc3c2O[C@H](CN(C)CC2CC2)[C@@H](C)CN([C@H](C)CO)C3=O)n(C)n1	1.2	14.2	2.8	0.5	43.0*
O=C(O)c1ccc(N/N=C2/CCCc3ccccc32)cc1	15.7	-6.8	-31.7	9.7	15.4
COc1ccc(-c2cn(CCc3c[nH]c4ccccc34)nn2)cc1	3.6	19.5	-12.9	1.3	6.3
O=C(CCC(=O)OCc1ccc(C(=O)Oc2ccccc2)cc1)Nc1cccc2ccccc12	-1.4	49.0*	-7.0	0.6	7.9
O=C(Cn1cnc2sc(-c3ccccc3)cc2c1=O)NCCc1ccccc1	-0.4	7.8	-12.2	-0.2	39.2*
Cn1c2ccccc2c(=O)c2c(=O)n(C3CCCCCC3)c(C3CCCCC3)nc21	.	1.1	.	.	37.8*
CCn1c(/C=C/N(C(C)=O)c2ccccc2)[n+](CC)c2ccc(Cl)cc21	1.3	6.7	-5.1	0.8	2.7
COc1ccc(C(=O)c2sc(Nc3cccc(OC)c3)c(C(=O)Nc3cccc(C)c3C)c2N)cc1	4.2	31.9	-19.9	15.4	37.5*
CCc1nc2ccc(C(=O)NCCc3ccccc3OC)cc2nc1CC	-2.6	10.9	-9.6	-2.1	-3.4
Nc1nonc1-n1nnc(C(=O)N/N=C/c2ccncc2)c1-c1cccs1	1.7	-9.4	-7.7	2.5	10.5
CC1=NN(C(N)=S)C(=O)C1N=Nc1c(Br)cc(Br)cc1Br (stereo not drawn)	6.6	40.9	-16.8	5.5	38.9*
CNCCNC[C@H](Cc1cccc2ccccc12)NCCc1ccccc1	1.7	-10.3	-0.8	1.8	37.6*
Cc1c(C(=O)NCc2ccc3c(c2)OCCO3)sc(=O)n1Cc1ccc2c(c1)OCO2	.	25.1	.	.	3.0
CCOC(=O)C(=O)N(C)c1c(CC)nc2c(OCc3cccc(Cl)c3)cccn12	.	4.3	.	.	-2.3
COc1ccc(OCC(=O)NNC(=S)NC(=O)C2CC2)cc1	.	-5.3	.	.	1.6
O=[N+]([O-])c1ccc(Oc2ccc(S(=O)(=O)Nc3ccccc3)cc2)cc1	31.2*	.	-15.9	22.4*	.
SMILES	OXTR agonist	TAAR1 antag	OXTR potentiator	V1R ag counter	TAAR1 agonist
Cc1ccc(C2OCC3(CO2)COC(c2ccc(C)cc2)OC3)cc1 (stereo not drawn)	1.0	-18.0	-2.3	0.2	-0.1
O=C(c1ccc(Cl)c(S(=O)(=O)N2CCc3ccccc32)c1)N1CCN(c2ccccc2O)CC1	-0.1	60.6*	-6.1	1.7	21.6
Cc1ccc(C(=O)Oc2cccc(NC(=O)c3cccs3)c2)cc1S(=O)(=O)N1CCOCC1	-2.1	57.1*	-19.1	0.0	11.2
CC[C@H](C)[C@H](NC(=O)[C@H](Cc1ccc(O)cc1)NC(=O)[C@@H](N)C(C)C)C(=O)N[C@@H](Cc1cnc[nH]1)C(=O)N1CCC[C@H]1C(=O)N[C@@H](Cc1ccccc1)C(=O)O	71.7*	.	-24.6	25.1*	.
N#C/C(=C/c1ccc(-c2ccc(S(N)(=O)=O)cc2)o1)c1nc2ccccc2s1	37.9*	25.4	-9.6	50.7*	20.0
COc1ccc(-c2cc(C(=O)Nc3c(C)n(C)n(-c4ccccc4)c3=O)c3ccccc3n2)cc1OC	1.9	54.6*	-7.1	3.2	16.8
O=C(CSc1nnc2c(n1)[nH]c1ccccc12)N1CCCCC1	-0.1	9.1	1.0	0.0	-1.0
CCCNC(=O)COC(=O)c1ccccc1OCC(=O)Nc1ccc(Br)cc1	-0.9	-12.8	7.3	0.3	1.1
COc1ccc(NC(=O)Nc2cccc3c2O[C@H](CN(C)C(=O)Nc2ccc(C(F)(F)F)cc2)[C@@H](C)CN([C@H](C)CO)C3=O)cc1	-0.5	.	4.1	0.2	.
COCC(=O)Nc1ccc2c(c1)[C@H]1C[C@@H](CC(=O)NCC3CC3)O[C@H](CO)[C@H]1O2	.	-1.5	.	.	0.1
O=c1nccc(N/N=C/c2cccc(O)c2)[nH]1	1.8	-13.5	2.2	-0.1	39.9*
COc1ccc(OC2C(=O)N(Cc3ccc4c(c3)OCO4)C2c2sccc2C)cc1 (stereo not drawn)	1.0	50.0*	-10.5	0.9	3.2
COc1ccc2[nH]c3c(c2c1)CCN1C(=O)N([C@@H](C)C(=O)NCc2ccco2)C(=O)[C@]31C	0.1	21.7	-5.8	-1.1	0.8
COc1cc(C2/C(=C(\O)c3ccc4c(c3)OCCO4)C(=O)C(=O)N2c2nnc(C)s2)cc(OC)c1OC (stereo not drawn)	-0.1	-16.1	-1.5	8.8	4.1
O=C(NCCc1c[nH]c2ccccc12)c1ccc(F)cc1F	-0.6	0.9	-13.9	-0.2	0.1
O=C(CN1CCOCC1)Nc1nc(-c2ccc3c(c2)CCN3S(=O)(=O)c2ccccc2)cs1	3.9	53.4*	-19.9	4.3	20.3
O=C(Nc1cccc(S(=O)(=O)N2CCOCC2)c1)c1cc(S(=O)(=O)N2CCOCC2)c(Cl)cc1Cl	.	76.2*	.	.	32.0
O=C(Cn1cnc2cc([N+](=O)[O-])ccc2c1=O)NCc1ccc(Cl)cc1	7.7	8.5	-13.2	5.8	14.4
COc1cccc(-c2sc3ccccc3c2-c2ccc(OCCN(C)C)cc2)c1	7.5	51.0*	-7.1	2.5	26.3
Cn1cccc1C1Nc2ccccc2NC2=C1C(=O)CC(C)(C)C2 (stereo not drawn)	-0.1	56.2*	-2.8	0.8	16.0
O=C1N(Cc2cccnc2)C[C@@H]2C[C@@H](c3cccc(OC4CCCC4)c3)N3CCC[C@@]123	-0.5	8.8	-11.4	0.3	-0.3
O=C(O)c1ccccc1C(=O)OCCCc1ccncc1	-0.2	6.9	7.3	0.9	0.4
CCCn1c(Oc2ccccc2)nc2c1c(=O)n(C)c(=O)n2C	-2.0	4.5	-5.8	0.5	-0.6
